This passage reports IC50 and Delta blood pressure results from ChEMBL document CHEMBL1124671, “Carboxyalkyl dipeptides with atrial natriuretic factor potentiating and antihypertensive activity” (J Med Chem, 1989).

The source made the active and inactive calls. No cut-off for these calls is given here.

The target of experiment [1] is T1, Angiotensin-converting enzyme (Rattus norvegicus, UniProt P47820).
T1 sequence (P47820 whole entry): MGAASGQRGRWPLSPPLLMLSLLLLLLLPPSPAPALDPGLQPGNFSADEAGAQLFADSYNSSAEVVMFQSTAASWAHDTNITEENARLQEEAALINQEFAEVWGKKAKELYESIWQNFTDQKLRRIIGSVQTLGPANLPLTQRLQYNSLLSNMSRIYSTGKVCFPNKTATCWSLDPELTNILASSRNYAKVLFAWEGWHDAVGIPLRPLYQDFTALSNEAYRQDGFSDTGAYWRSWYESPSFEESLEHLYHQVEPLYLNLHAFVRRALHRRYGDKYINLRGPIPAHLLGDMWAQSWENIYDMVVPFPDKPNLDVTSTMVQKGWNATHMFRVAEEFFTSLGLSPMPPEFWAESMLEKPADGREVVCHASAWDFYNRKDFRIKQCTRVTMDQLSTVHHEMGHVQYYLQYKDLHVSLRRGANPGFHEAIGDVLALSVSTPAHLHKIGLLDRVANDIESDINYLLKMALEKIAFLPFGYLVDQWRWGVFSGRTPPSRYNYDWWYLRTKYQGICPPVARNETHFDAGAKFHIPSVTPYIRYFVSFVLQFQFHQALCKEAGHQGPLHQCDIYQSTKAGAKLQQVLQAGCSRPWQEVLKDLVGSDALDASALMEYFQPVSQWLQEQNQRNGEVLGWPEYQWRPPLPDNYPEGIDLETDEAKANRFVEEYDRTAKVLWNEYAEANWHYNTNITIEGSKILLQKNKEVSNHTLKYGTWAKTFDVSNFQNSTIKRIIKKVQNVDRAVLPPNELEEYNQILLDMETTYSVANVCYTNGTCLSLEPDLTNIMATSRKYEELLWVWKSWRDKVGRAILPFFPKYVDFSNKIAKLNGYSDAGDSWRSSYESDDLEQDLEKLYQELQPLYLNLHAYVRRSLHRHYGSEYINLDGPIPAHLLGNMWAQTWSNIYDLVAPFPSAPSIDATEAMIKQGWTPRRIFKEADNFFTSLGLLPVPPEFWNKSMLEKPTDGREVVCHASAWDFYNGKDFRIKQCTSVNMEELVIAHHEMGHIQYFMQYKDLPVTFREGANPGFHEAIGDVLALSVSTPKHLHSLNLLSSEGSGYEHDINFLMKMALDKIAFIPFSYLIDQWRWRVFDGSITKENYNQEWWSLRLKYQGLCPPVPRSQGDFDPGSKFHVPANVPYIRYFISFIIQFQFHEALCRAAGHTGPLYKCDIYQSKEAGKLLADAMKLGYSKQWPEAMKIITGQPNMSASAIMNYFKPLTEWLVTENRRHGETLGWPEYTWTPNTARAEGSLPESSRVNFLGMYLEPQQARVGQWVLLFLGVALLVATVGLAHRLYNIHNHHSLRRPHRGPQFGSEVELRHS
The experiment in a line: Compound was evaluated for the ability to inhibit Angiotensin I converting enzyme in rat.

A further experiment deals with T2, Neprilysin (Oryctolagus cuniculus, UniProt P08049).
T2 sequence (P08049 whole entry): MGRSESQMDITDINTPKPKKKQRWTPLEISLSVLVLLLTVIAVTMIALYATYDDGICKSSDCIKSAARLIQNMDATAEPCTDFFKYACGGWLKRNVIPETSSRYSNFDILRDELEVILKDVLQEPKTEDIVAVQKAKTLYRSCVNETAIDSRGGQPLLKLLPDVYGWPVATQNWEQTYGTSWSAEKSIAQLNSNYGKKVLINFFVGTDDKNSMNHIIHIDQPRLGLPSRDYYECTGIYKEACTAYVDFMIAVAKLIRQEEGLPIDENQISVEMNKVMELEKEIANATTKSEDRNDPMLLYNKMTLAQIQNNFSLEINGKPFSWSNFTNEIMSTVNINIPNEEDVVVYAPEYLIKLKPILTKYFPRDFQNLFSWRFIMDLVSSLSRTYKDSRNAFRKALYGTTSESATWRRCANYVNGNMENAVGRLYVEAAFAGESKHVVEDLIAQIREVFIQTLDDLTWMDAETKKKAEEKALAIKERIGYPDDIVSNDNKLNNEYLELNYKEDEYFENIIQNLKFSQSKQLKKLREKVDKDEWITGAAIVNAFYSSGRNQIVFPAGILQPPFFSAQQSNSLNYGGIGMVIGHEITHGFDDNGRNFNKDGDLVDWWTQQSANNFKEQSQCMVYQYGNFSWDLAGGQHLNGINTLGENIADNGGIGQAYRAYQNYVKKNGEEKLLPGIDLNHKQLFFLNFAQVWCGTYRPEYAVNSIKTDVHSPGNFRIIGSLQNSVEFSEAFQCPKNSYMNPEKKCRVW
As to the kind of experiment: Compound was evaluated for the ability to inhibit neutral endopeptidase purified from rabbit kidney. The procedure, abridged:
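Enzyme: purified rabbit kidney neutral endopeptidase (NEP).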

Experiment [2] has as its target T3, Natriuretic peptides A (Rattus norvegicus) (UniProt P01161).
T3 sequence (whole entry): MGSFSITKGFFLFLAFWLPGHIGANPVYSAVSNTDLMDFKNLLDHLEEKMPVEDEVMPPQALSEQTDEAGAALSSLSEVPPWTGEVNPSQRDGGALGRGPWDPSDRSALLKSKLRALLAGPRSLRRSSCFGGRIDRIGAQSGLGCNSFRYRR
As to the kind of experiment: Compound was administered subcutaneously to spontaneously hypertensive rats (SHR) and evaluated for the ability to potentiate atrial natriuretic factor (ANF). Summed up: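 Conscious SHR given 30 mg/kg s.c. 30 min before an i.v. challenge of 30 μg/kg ANF 103–125; mean arterial pressure followed, with vehicle-treated controls. Value is the maximum increase in hypotensive response to ANF over the control group.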

In experiment [3] the target is T3, Natriuretic peptides A (Rattus norvegicus). The following applies: Cardiac atrium.

By IC50 is commonly meant the concentration needed to halve the response being measured. Higher therefore signals weaker potency. On to `O=C(O)[C@H](CCc1ccccc1)N[C@@H](Cc1ccccc1)C(=O)NC[C@H](O)C(=O)O` (stereo in doubt; 6d) [listing 1 of 2 here], for which the values for the half-inhibitory concentration (IC50) (in experiment [1]; at Neprilysin) were greater than 1000 nM and 11 nM, respectively.
In the case of `O=C(O)[C@H](CCc1ccccc1)N[C@@H](Cc1ccccc1)C(=O)NC[C@H](O)C(=O)O` (stereo in doubt; 6e) [listing 1 of 2 here], in experiment [2], the Delta blood pressure was found to be 35 mmHg.
Regarding `O=C(O)[C@H](CCc1ccccc1)N[C@@H](Cc1ccccc1)C(=O)NC[C@H](O)C(=O)O` (stereo in doubt; 6e) [listing 2 of 2 here], the results for the IC50 (in experiment [1]; at Neprilysin) were greater than 1000 nM and 15 nM, respectively.
Turning to `O=C(O)[C@H](CO)NC(=O)[C@H](Cc1ccccc1)N[C@@H](CCc1ccccc1)C(=O)O`, the figures for the IC50 (in experiment [1]; at Neprilysin) were 320 nM and 393 nM, respectively. Further, in experiment [3], the Delta blood pressure entry is “inactive”.
As for `O=C(O)[C@H](CCc1ccccc1)N[C@@H](Cc1ccccc1)C(=O)NC[C@H](O)C(=O)O` (stereo in doubt; 6d) [listing 2 of 2 here], in experiment [2], the Delta blood pressure was 25 mmHg.
Regarding `O=C(O)CCNC(=O)[C@H](Cc1ccccc1)N[C@@H](CCc1ccccc1)C(=O)O`, the IC50 was greater than 1000 nM in experiment [1] and 16 nM against Neprilysin. Besides, in experiment [2], the Delta blood pressure was found to be 17 mmHg.
On the same counts, the results for `O=C(O)CCNC(=O)[C@H](Cc1ccccc1)N[C@@H](Cc1ccccc1)C(=O)O` are greater than 1000 nM, 20 nM and 20 mmHg.
On to `O=C(O)[C@H](Cc1ccccc1)N[C@@H](Cc1ccccc1)C(=O)NC[C@H](O)C(=O)O`, for which the IC50 in experiment [1] was greater than 1000 nM; against Neprilysin it was 11 nM. In experiment [2], the Delta blood pressure is 17 mmHg.
As to `O=C(O)[C@H](O)CNC(=O)[C@H](Cc1ccccc1)N[C@@H](CCc1ccccc1)C(=O)O`, the results for the IC50 (in experiment [1]; on Neprilysin) were 640 nM and 21 nM, respectively. The Delta blood pressure in experiment [2] is 28 mmHg.
